Activity calls are given as the source filed them. No cut-off for these calls is given here.
Legend:
[1] = target: T1, Inhibitor of nuclear factor kappa-B kinase subunit beta (Homo sapiens) (UniProt O14920); assay: Inhibition of human FLAG-tagged IKK-beta expressed in HEK293 cells at 50 uM by Western blot analysis in presence of ATP; format: cell-based
T1 sequence (whole entry): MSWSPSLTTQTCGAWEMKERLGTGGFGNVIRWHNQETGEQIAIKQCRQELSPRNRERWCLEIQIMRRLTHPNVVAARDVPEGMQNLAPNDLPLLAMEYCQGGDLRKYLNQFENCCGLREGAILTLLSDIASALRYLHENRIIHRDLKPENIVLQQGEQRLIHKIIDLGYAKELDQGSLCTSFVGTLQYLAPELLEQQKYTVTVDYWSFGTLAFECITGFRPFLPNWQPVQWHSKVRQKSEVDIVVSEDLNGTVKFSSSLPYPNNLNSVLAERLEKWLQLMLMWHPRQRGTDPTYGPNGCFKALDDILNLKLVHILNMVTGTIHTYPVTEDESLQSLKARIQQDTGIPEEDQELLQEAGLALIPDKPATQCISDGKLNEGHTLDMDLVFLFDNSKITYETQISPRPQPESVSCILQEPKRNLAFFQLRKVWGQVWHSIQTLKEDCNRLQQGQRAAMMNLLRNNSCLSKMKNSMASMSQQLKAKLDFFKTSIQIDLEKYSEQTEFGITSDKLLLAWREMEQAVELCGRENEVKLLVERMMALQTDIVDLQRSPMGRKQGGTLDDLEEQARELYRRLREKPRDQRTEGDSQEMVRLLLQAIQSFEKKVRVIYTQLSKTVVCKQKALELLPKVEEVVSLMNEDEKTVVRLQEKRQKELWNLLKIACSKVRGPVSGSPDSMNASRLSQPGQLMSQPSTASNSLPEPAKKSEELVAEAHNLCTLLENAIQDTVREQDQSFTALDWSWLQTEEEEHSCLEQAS
Method in brief: (§1)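 FLAG-IKKβ was transiently overexpressed in HEK293 cells for 24 h, then immunoprecipitated with anti-FLAG antibody. Precipitates were incubated with or without compound before the kinase reaction, and the phosphorylated product was read out by Western blot.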

A549 [2] = assay: Antiinflammatory activity in human A549 cells assessed as reduction of TNF-alpha-induced cell surface ICAM1 expression upto 100 uM preincubated for 1 hr before TNFalpha challenge measured after 6 hrs by Western blot analysis; format: functional, cell-based
Method in brief: (§2)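 A549 cells pretreated 1 h with peperomins at various concentrations, then TNF-α (2.5 ng/mL) or IL-1 (0.25 ng/mL) added for 6 h with compound still present. Whole-cell lysates were Western blotted for ICAM-1, with β-actin as loading control.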

A549 [3] = assay: Antiinflammatory activity in human A549 cells assessed as reduction of IL1-induced cell surface ICAM1 expression upto 100 uM preincubated for 1 hr before IL1 challenge measured after 6 hrs by Western blot analysis; format: functional, cell-based; method in brief: as §2
A549 [4] = assay: Reduction of IL1-induced COX2 expression in human A549 cells at 100 uM preincubated for 1 hr before IL1 challenge measured after 6 hrs by Western blot analysis; format: functional, cell-based
Method in brief: (§3)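 Cox-2 protein was Western blotted in A549 cells, with β-actin as loading control. Cells were pretreated 1 h with compound at various concentrations, then exposed 6 h to TNF-α (2.5 ng/mL) or IL-1 (0.25 ng/mL) in its continued presence.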

A549 [5] = assay: Antiinflammatory activity in human A549 cells assessed as reduction of TNF-alpha-induced increase in cell surface ICAM1 expression upto 100 uM preincubated for 1 hr before TNFalpha challenge measured after 6 hrs by ELISA; format: functional, cell-based
Method in brief: (§4)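 Cell ELISA of surface ICAM-1 on A549 cells. Cells were pretreated 1 h across a concentration series, then stimulated 6 h with TNF-α (2.5 ng/mL) or IL-1 (0.25 ng/mL) with compound present. Values are means ± SD of triplicate cultures.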

A549 [6] = assay: Antiinflammatory activity in human A549 cells assessed as reduction of IL1-induced increase in cell surface ICAM1 expression upto 100 uM preincubated for 1 hr before IL1 challenge measured after 6 hrs by ELISA; format: functional, cell-based; method in brief: as §4
A549 [7] = assay: Antiinflammatory activity in human A549 cells assessed as reduction of IL1-induced increase in cell surface ICAM1 expression preincubated for 1 hr before IL1 challenge measured after 6 hrs by ELISA; format: functional, cell-based; method in brief: as §4
MCF7 [8] = assay: Antiinflammatory activity in human MCF7 cells assessed as inhibition of TNF-alpha-induced cell surface ICAM1 expression upto 100 uM preincubated for 1 hr before TNFalpha challenge measured after 6 hrs by ELISA; format: functional, cell-based
MCF7 [9] = assay: Antiinflammatory activity in human MCF7 cells assessed as inhibition of IL1-induced cell surface ICAM1 expression upto 100 uM preincubated for 1 hr before IL1 challenge measured after 6 hrs by ELISA; format: functional, cell-based
MCF7 [10] = assay: Cytotoxicity against human MCF7 cells upto 100 uM after 6 hrs by MTT assay; format: cell-based; settings: mcf7, 6 h
A549 [11] = assay: Cytotoxicity against human A549 cells upto 100 uM after 6 hrs by MTT assay; format: cell-based; settings: a549, 6 h
Method in brief: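 A549 viability by MTT after 6 h exposure to a range of compound concentrations, no cytokine. Viability given as %, means ± SD of triplicate cultures.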

A549 [12] = assay: Antiinflammatory activity in human A549 cells assessed as substantial decrease in TNF-alpha-induced cell surface ICAM1 expression at > 10 uM preincubated for 1 hr before TNFalpha challenge measured after 6 hrs by Western blot analysis; format: functional, cell-based; method in brief: as §2
A549 [13] = assay: Antiinflammatory activity in human A549 cells assessed as substantial decrease in IL1-induced cell surface ICAM1 expression at > 10 uM preincubated for 1 hr before IL1 challenge measured after 6 hrs by Western blot analysis; format: functional, cell-based; method in brief: as §2
A549 [14] = assay: Antiinflammatory activity in human A549 cells assessed as complete decrease in TNF-alpha-induced cell surface ICAM1 expression at 100 uM preincubated for 1 hr before TNFalpha challenge measured after 6 hrs by Western blot analysis; format: functional, cell-based; method in brief: as §2
A549 [15] = assay: Antiinflammatory activity in human A549 cells assessed as complete decrease in IL1-induced cell surface ICAM1 expression at 100 uM preincubated for 1 hr before IL1 challenge measured after 6 hrs by Western blot analysis; format: functional, cell-based; method in brief: as §2
A549 [16] = assay: Reduction of TNF-alpha-induced COX2 expression in human A549 cells at 100 uM preincubated for 1 hr before TNFalpha challenge measured after 6 hrs by Western blot analysis; format: functional, cell-based; method in brief: as §3
[17] = target: T2, Inhibitor of nuclear factor kappa-B kinase subunit alpha (Homo sapiens) (UniProt O15111); assay: Inhibition of N-terminal GST-fused human IkappaBalpha (1 to 54) expressed in Escherichia coli BL21
T2 sequence (whole entry): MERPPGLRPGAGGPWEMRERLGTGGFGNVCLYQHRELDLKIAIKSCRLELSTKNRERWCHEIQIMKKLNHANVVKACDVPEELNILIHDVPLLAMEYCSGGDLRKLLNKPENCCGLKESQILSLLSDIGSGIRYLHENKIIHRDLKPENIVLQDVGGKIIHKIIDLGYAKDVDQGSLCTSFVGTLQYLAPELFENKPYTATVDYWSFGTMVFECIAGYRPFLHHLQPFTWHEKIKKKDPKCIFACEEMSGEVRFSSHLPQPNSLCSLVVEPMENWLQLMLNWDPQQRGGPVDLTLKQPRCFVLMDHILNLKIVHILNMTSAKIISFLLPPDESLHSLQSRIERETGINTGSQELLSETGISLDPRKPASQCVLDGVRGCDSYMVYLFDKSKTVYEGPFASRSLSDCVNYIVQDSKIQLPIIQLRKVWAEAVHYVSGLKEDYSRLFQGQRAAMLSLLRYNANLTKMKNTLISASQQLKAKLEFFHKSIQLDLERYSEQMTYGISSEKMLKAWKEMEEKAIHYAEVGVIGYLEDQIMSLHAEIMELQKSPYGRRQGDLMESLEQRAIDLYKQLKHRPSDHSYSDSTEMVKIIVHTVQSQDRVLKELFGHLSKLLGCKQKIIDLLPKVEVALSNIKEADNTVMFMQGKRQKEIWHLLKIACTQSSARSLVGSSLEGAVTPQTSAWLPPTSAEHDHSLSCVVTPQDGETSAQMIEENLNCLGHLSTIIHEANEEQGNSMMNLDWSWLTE
Method in brief: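 IKK complex was immunoprecipitated with anti-IKKα from A549 cells. Cells were pretreated 1 h with compound, then given TNF-α (2.5 ng/mL) for 15 min. Precipitates phosphorylated GST-IκBα(1–54) with or without ATP (10 µM). Phospho-substrate was detected by Western blot with anti-phospho-IκB antibody, with bands quantified relative to IKKα.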

[18] = target: T1, Inhibitor of nuclear factor kappa-B kinase subunit beta (Homo sapiens); assay: Inhibition of human FLAG-tagged IKK-beta expressed in HEK293 cells at 0.1 to 100 uM by Western blot analysis in presence of ATP; format: cell-based; method in brief: as §1
A549 [19] = assay: Antiinflammatory activity in human A549 cells assessed as reduction of TNF-alpha-induced increase in cell surface ICAM1 expression preincubated for 1 hr before TNFalpha challenge measured after 6 hrs by ELISA; format: functional, cell-based; method in brief: as §4
[20] = target: T3, NF-kappa-B inhibitor alpha (Homo sapiens) (UniProt P25963); assay: Inhibition of IL1-stimulated IkappaBalpha degradation in human A549 cells at 0.1 to 100 uM preincubated for 1 hr before IL1 challenge measured after 10 mins by Western blot analysis; format: cell-based
T3 sequence (whole entry): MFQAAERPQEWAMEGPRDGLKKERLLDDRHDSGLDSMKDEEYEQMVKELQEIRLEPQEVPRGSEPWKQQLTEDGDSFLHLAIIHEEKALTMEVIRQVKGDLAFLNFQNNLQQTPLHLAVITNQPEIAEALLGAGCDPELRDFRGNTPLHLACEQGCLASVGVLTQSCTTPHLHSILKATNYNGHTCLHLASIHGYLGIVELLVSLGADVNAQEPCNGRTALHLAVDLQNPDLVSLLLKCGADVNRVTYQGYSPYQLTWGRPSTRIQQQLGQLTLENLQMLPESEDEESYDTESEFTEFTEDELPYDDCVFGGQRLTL

A549 [21] = assay: Inhibition of TNF-alpha-induced IKKalpha expression in human A549 cells at 100 uM preincubated for 1 hr before TNFalpha challenge measured after 5 to 30 mins by Western blot analysis; format: functional, cell-based
A549 [22] = assay: Inhibition of IL1-induced IKKalpha expression in human A549 cells at 100 uM preincubated for 1 hr before IL1 challenge measured after 5 to 30 mins by Western blot analysis; format: functional, cell-based
A549 [23] = assay: Inhibition of TNF-alpha-induced IKK-beta expression in human A549 cells at 100 uM preincubated for 1 hr before TNFalpha challenge measured after 5 to 30 mins by Western blot analysis; format: functional, cell-based
A549 [24] = assay: Inhibition of IL1-induced IKK-beta expression in human A549 cells at 100 uM preincubated for 1 hr before IL1 challenge measured after 5 to 30 mins by Western blot analysis; format: functional, cell-based
A549 [25] = assay: Selectivity for inhibition of TNF-alpha-induced cell surface ICAM1 expression over inhibition of TNF-alpha-induced COX2 expression in human A549 cells; format: functional
A549 [26] = assay: Selectivity for inhibition of IL1-induced cell surface ICAM1 expression over inhibition of IL1-induced COX2 expression in human A549 cells; format: functional
[27] = target: T3, NF-kappa-B inhibitor alpha (Homo sapiens); assay: Inhibition of TNF-alpha-stimulated IkappaBalpha degradation in human A549 cells at 0.1 to 100 uM preincubated for 1 hr before TNFalpha challenge measured after 15 mins by Western blot analysis

SMILES | Activity (A549 [2]) | Activity (A549 [3]) | Activity (A549 [4]) | Activity (A549 [5]) | Activity (A549 [6]) | Activity (A549 [7]) | Activity (MCF7 [8]) | Activity (MCF7 [10]) | Activity (A549 [11]) | Activity (A549 [12]) | Activity (A549 [13]) | Activity (A549 [14]) | Activity (A549 [15]) | Activity (A549 [16]) | inhibition [17] | inhibition [18] | Activity (A549 [19]) | further results
CCCCC/C=C/C=C1/C(=O)C=C[C@@H]1C/C=C\CCCC(=O)O | – | – | – | – | – | – | – | – | – | – | – | – | – | – | – | – | – | inhibition [1]: Active
COc1cc(C(c2cc(OC)c3c(c2)OCO3)[C@@H]2COC(=O)[C@H]2C)cc2c1OCO2 | inactive | inactive | inactive | inactive | inactive | – | – | – | – | – | – | – | – | – | – | – | – | –
C=C1C(=O)OC[C@H]1[C@@H](c1cc(OC)c(OC)c(OC)c1)c1cc(OC)c2c(c1)OCO2 [2,6-DIDEHYDROPEPEROMIN B] | – | – | – | – | – | Dose-dependent effect | Active | Non-toxic | Toxic | Active | Active | Active | Active | Active | Active | inactive | Dose-dependent effect | inhibition (MCF7 [9]): Active
COc1cc([C@@H](c2cc(OC)c3c(c2)OCO3)[C@@H]2COC(=O)[C@H]2C)cc(OC)c1OC | inactive | inactive | inactive | inactive | inactive | – | – | – | – | – | – | – | – | – | – | – | – | –
C=C1C(=O)OC[C@H]1C(c1cc(OC)c2c(c1)OCO2)c1cc(OC)c2c(c1)OCO2 [PEPEROMIN E] | – | – | – | – | – | Dose-dependent effect | Active | Non-toxic | Toxic | Active | Active | Active | Active | Active | Active | inactive | Dose-dependent effect | Activity (MCF7 [9]): Active; inhibition [20]: Active; inhibition (A549 [21]): inactive; inhibition (A549 [22]): inactive; Activity (A549 [23]): inactive; inhibition (A549 [24]): inactive; fold change (FC) (A549 [25]): 10; fold change (FC) (A549 [26]): 10; inhibition [27]: Active

Reference: ChEMBL document CHEMBL1153051, “Peperomins as anti-inflammatory agents that inhibit the NF-kappaB signaling pathway” (Bioorg Med Chem Lett, 2009)
